From ChEMBL document CHEMBL4321861, “An Underlying Mechanism of Dual Wnt Inhibition and AMPK Activation: Mitochondrial Uncouplers Masquerading as Wnt Inhibitors” (J Med Chem, 2019)
Activity calls are given as the source filed them. The calls are words filed in the database; no cut-off is given here.

Assays:
LS174T [1] = test: Inhibition of glucose metabolism in human LS174T cells assessed as reduction in ATP level at 10 mM by luminescence assay; format: functional, cell-based
HEK293 [2] = test: Inhibition of LiCl-activated Wnt signaling in HEK293 cells at […] by TOPFlash reporter gene assay; format: cell-based; settings: Homo sapiens
In short: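 Stable HEK293T line carrying Super 8xTOPFlash subcloned into pGL4.83 (hRlucP/Puro), selected with puromycin; Wnt signaling activated with 25 mM LiCl, compound added in DMSO (DMSO control); luciferase reporter readout. At least three independent repeats.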

Homo sapiens [3] = organism: Homo sapiens; test: Inhibition of Wnt in human DLD1 cells assessed as reduction in c-Myc expression at 1 to 3 uM by Western blot analysis; format: cell-based
In short: (§1)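 Colorectal cancer cells (DLD-1, LS174T, SW620) treated with a compound dose series in DMSO. Lysates immunoblotted for Axin2, c-Myc and cyclin D1. At least three independent repeats.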

LS174T [4] = test: Inhibition of Wnt in human LS174T cells assessed as reduction in cyclin-D1 expression at 1 uM by Western blot analysis; format: cell-based; in short: as §1
LS174T [5] = test: Inhibition of Wnt in human LS174T cells assessed as reduction in Axin2 expression at 1 uM by Western blot analysis; format: cell-based; in short: as §1
Homo sapiens [6] = organism: Homo sapiens; test: Inhibition of Wnt in human DLD1 cells assessed as reduction in Axin2 expression at 1 to 3 uM by Western blot analysis; format: cell-based; in short: as §1
[7] = biological target: T1, AMP-activated protein kinase, AMPK (Homo sapiens) (UniProt P54646+O43741+P54619+Q9UGJ0+Q9Y478+Q13131+Q9UGI9); test: Activation of AMPK in human LS174T cells assessed as increase in AMPK phosphorylation at T172 residue at 3 uM by Western blot analysis; format: cell-based
In short: (§2)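 Cells lysed in 50 mM HEPES, 100 mM NaCl, 2 mM EDTA, 1% glycerol, 50 mM NaF, 1 mM Na3VO4, 1% Triton X-100 with protease inhibitors. Western blot probed for total and phospho-AMPK and total and phospho-ACC, with actin loading control. Compounds given in DMSO. At least three independent repeats.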

LS174T [8] = test: Induction of mitochondrial membrane potential disruption in human LS174T cells measured after 2 hrs by TMRM staining based fluorescence microscopic analysis; settings: Mitochondria
In short: (§3)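 Cells grown one day in 24-well plates: DLD-1 in DMEM + 10% serum, LS174T in RPMI1640 + 5% serum. Treated 2 h with compound in DMSO or DMSO, then stained with 100 nM TMRM for 15 min. Rinsed once with PBS and imaged by fluorescence microscopy at 568 nm.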

HEK293 [9] = test: Inhibition of LiCl-activated Wnt signaling in HEK293 cells at 3 uM in presence of AMPK inhibitor compound C by TOPFlash reporter gene assay; format: cell-based; settings: Homo sapiens
In short: (§4)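 Stable HEK293T Super 8xTOPFlash reporter line (pGL4.83 backbone, puromycin-selected), stimulated with 25 mM LiCl to stabilize β-catenin. Treated with compound in DMSO or DMSO. Luciferase read in 96- or 24-well format. AMPK inhibitor compound C used at 5 μM where applied. At least three independent repeats.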

HEK293 [10] = test: Effect on FOP reporter expression in LiCl-induced HEK293T cells incubated for 24 hrs by luciferase reporter gene assay; format: functional, cell-based; settings: Homo sapiens
In short: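 HEK293T cells transiently transfected with Super 8x TOPFlash or 8x FOPFlash plus control Renilla reporter. Wnt signaling activated with LiCl or Wnt3A. Cells treated with DMSO or compound in DMSO. Luciferase activity read.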

[11] = biological target: T1, AMP-activated protein kinase, AMPK (Homo sapiens); test: Activation of AMPK in human LS174T cells assessed as […] phosphorylation at S79 residue at 3 uM by Western blot analysis; format: cell-based; in short: as §2
HEK293 [12] = test: Inhibition of LiCl-activated Wnt signaling in HEK293 cells at 0.3 to 3 uM by TOPFlash reporter gene assay; format: cell-based; settings: Homo sapiens; in short: as §4
LS174T [13] = test: Inhibition of Wnt in human LS174T cells assessed as reduction in c-Myc expression at 1 uM by Western blot analysis; format: cell-based; in short: as §1
DLD-1 [14] = test: Induction of mitochondrial membrane potential disruption in human DLD1 cells measured after 2 hrs by TMRM staining based fluorescence microscopic analysis; settings: Mitochondria; in short: as §3
Homo sapiens [15] = organism: Homo sapiens; test: Inhibition of Wnt in human DLD1 cells assessed as reduction in cyclin-D1 expression at 1 to 3 uM by Western blot analysis; format: cell-based; in short: as §1
Homo sapiens [16] = organism: Homo sapiens; test: Inhibition of Wnt in human SW620 cells assessed as reduction in Axin2 expression at 1 uM by Western blot analysis; format: cell-based; in short: as §1
Homo sapiens [17] = organism: Homo sapiens; test: Inhibition of Wnt in human SW620 cells assessed as reduction in cyclin-D1 expression at 1 uM by Western blot analysis; format: cell-based; in short: as §1
LS174T [18] = test: Cytotoxicity against human LS174T cells assessed as reduction in cell viability by Vi-Cell XR cell viability analyzer-based assay; format: functional
In short: (§5)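 Colon cancer cells plated at 3.5×10^4 per well in 12-well plates. LS174T were in EMEM + 10% FBS; DLD-1 were in DMEM + 10% FBS. After 24 h, compound in DMSO added (DMSO control). Cell number and viability counted on a Vi-Cell XR analyzer. Triplicate wells.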

Homo sapiens [19] = organism: Homo sapiens; test: Inhibition of Wnt in human SW620 cells assessed as reduction in c-Myc expression at 1 uM by Western blot analysis; format: cell-based; in short: as §1
DLD-1 [20] = test: Cytotoxicity against human DLD1 cells assessed as reduction in cell viability by Vi-Cell XR cell viability analyzer-based assay; format: functional; in short: as §5
Liver [21] = test: Uncoupling of mitochondrial oxidative phosphorylation in mouse liver mitochondria assessed as increase in oxygen consumption rate in presence of oligomycin A by seahorse XFe96 analyser based assay
In short: (§6)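 Mouse liver mitochondria isolated by differential centrifugation in mannitol/sucrose/HEPES/EGTA buffer, pH 7.2. Loaded at 6 μg/well in KCl/HEPES/MgCl2/KH2PO4 respiration buffer, pH 7.2, at 37 °C. OCR measured on XFe96.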

[22] = biological target: T1, AMP-activated protein kinase, AMPK (Homo sapiens); test: Activation of AMPK (unknown origin) assessed as increase in AMPK phosphorylation at T172 residue at 3 uM by Western blot analysis; format: protein-complex assay; in short: as §2
[23] = biological target: T1, AMP-activated protein kinase, AMPK (Homo sapiens); test: Activation of AMPK (unknown origin) assessed as […] phosphorylation at S79 residue at 3 uM by Western blot analysis; format: protein-complex assay; in short: as §2
HEK293 [24] = test: Inhibition of LiCl-activated Wnt signaling in HEK293 cells at 3 uM by TOPFlash reporter gene assay; format: cell-based; settings: Homo sapiens; in short: as §4
Liver [25] = test: Uncoupling of mitochondrial oxidative phosphorylation in mouse liver mitochondria assessed as increase in oxygen consumption rate at 1 to 5 uM in presence of oligomycin A by seahorse XFe96 analyser based assay; in short: as §6
[26] = biological target: T1, AMP-activated protein kinase, AMPK (Homo sapiens); test: Activation of AMPK in human LS174T cells assessed as increase in AMPK phosphorylation at T172 residue by Western blot analysis; format: cell-based; in short: as §2
[27] = biological target: T1, AMP-activated protein kinase, AMPK (Homo sapiens); test: Activation of AMPK in human LS174T cells assessed as […] phosphorylation at S79 residue by Western blot analysis; format: cell-based; in short: as §2
HEK293 [28] = test: Inhibition of LiCl-activated Wnt signaling in HEK293 cells by TOPFlash reporter gene assay; format: cell-based; settings: Homo sapiens; in short: as §4
DLD-1 [29] = test: Inhibition of mitochondrial oxidative phosphorylation in human DLD1 cells assessed as reduction in oxygen consumption rate by seahorse XFe96 analyser based assay; settings: Mitochondria
In short: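 DLD-1 cells, ~3×10^4 per well, seeded a day ahead; medium switched to Seahorse XF modified medium with 25 mM glucose and 1 mM pyruvate. Mitochondrial stress test: 1 μM oligomycin A, test compound in DMSO in place of FCCP, then 1.0 μM rotenone plus 1.0 μM antimycin A. OCR recorded; ATP production rate by real-time ATP rate assay.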

With `OC[C@H]1OC(O)C[C@@H](O)[C@@H]1O` (some centres not stated) the inhibition (LS174T [1]) was “Active” and the inhibition (HEK293 [2]) was “Active”.
With `O=C(Nc1ccc(C(F)(F)F)cc1)Nc1cc(F)c(F)c(F)c1` the inhibition (Homo sapiens [3]) was “Active”, the inhibition (LS174T [4]) was “Active” and the inhibition (LS174T [5]) was “Active”. The inhibition (Homo sapiens [6]) was “Active”, the Activity [7] was “Active” and the Activity (LS174T [8]) was “Active”. The inhibition (HEK293 [9]) was “Active”, the Activity (HEK293 [10]) was “inactive” and the Activity [11] was “Active”. For the same compound, the inhibition (HEK293 [12]) was “Active”, the inhibition (LS174T [13]) was “Active” and the Activity (DLD-1 [14]) was “Active”. For the same compound, the inhibition (Homo sapiens [15]) was “Active”, the inhibition (Homo sapiens [16]) was “Active” and the inhibition (Homo sapiens [17]) was “Active”. The IC50 (LS174T [18]) was 550 nM, the inhibition (Homo sapiens [19]) was “Active” and the IC50 (DLD-1 [20]) was 540 nM.
For `O=[N+]([O-])c1ccc(NS(=O)(=O)c2cc(Cl)ccc2Cl)c2ccccc12`, the Activity (Liver [21]) was “Dose-dependent effect”, the Activity [22] was “Active” and the Activity [23] was “Active”. The inhibition (HEK293 [24]) was “Active”.
For `Cc1cc([N+](=O)[O-])ccc1N(C)S(=O)(=O)c1cc(Cl)ccc1Cl`, the Activity [22] was “inactive”, the Activity [23] was “inactive” and the inhibition (HEK293 [24]) was “inactive”. For the same compound, the Activity (Liver [25]) was “inactive”.
In the case of `O=C1[C@H](Cc2ccc(O)cc2)N2C(=O)CCN(C(=O)NCc3ccccc3)[C@H]2CN1Cc1cccc2ccccc12`, the Activity [26] is reported as “inactive”, the Activity [27] is reported as “inactive” and the inhibition (HEK293 [28]) is reported as “Active”.
With `CCCCCCC1C(=O)O[C@H](C)[C@H](NC(=O)c2cccc(NC=O)c2O)C(=O)O[C@@H](C)[C@@H]1OC(=O)CC(C)C` (some centres not stated) the inhibition (DLD-1 [29]) was “Active”.
